RORA inh = RORA (human) inhibition; CHO-K1 Gal4-RORA LBD luciferase reporter, luminescence; inhibition, % at 10 µM; 65,000 compounds, 0.43% hits;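 active means inhibition above the mean of all tested compounds plus 3 SD, cut at about 52% in these data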
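Test system – CHO-K1 Gal4-RORA LBD luciferase reporter cells · Schedule – 20 h at 37 °C · Signal – luminescence from basal luciferase reporter expression · Measure – percent inhibition of basal reporter luminescence, control-normalized · Control set – -RORA mock-transfected DMSO wells 100%, +RORA DMSO wells 0%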
Hits are given with their value; i = inactive. Many of the other results were omitted from the sample, so hits are more common in it than they were.

SMILES | RORA inh
CCC(=NC1CC1)c1c(O)n(-c2ccc(OC)cc2)c(=O)[nH]c1=O | i
Nc1ccc(S(=O)(=O)N2CC3CC(C2)c2cccc(=O)n2C3)cc1 (stereo unspecified) | i
CC(C)c1cccc(C(C)C)c1OCCn1ccnc1 | i
O=C1CN=C(c2ccccc2)c2oc3ccc(Br)cc3c2N1 | i
CC1=NOC2(C)Nc3ncnn3C(c3ccccc3)C12 (stereo unspecified) | i
O=C(c1cc2c(s1)-c1ccccc1OC2)N1CCC2(CC1)OCCO2 | i
CC(C(=O)N1CCC2(CC1)OCCO2)C1Sc2ccccc2NC1=O (stereo unspecified) | i
CCn1nc(-c2cccs2)nc2c(=O)n(C)c(=O)nc1-2 | 91
C[C@H]1CCC/C=C/C2C[C@H](O)CC2[C@H](O)/C=C/C(=O)O1 (stereo partly specified) | 84
COc1ccc2c(c1)c(C(=O)CN1CCN(C)CC1)c(C)n2Cc1ccccc1 | i
CC1(C)CN=C(Nc2nc3ccccc3s2)S1 | i
CC[C@@H]1C(=O)OC[C@@H]1Cc1cncn1C | i
COc1cc2nc(CN3CC=C(c4ccccc4)CC3)[nH]c(=O)c2cc1OC | 80
CC(=O)C1(c2ccccc2)CCNCC1 | i
CN(C)c1nc(-c2ccccc2)[n+](C)s1 | i

Source: PubChem (The Scripps Research Institute Molecular Screening Center)
